Results reported in ChEMBL document CHEMBL4396890, “Synthesis, Biological Evaluation, Structure-Activity Relationship, and Mechanism of Action Studies of Quinoline-Metronidazole Derivatives Against Experimental Visceral Leishmaniasis” (J Med Chem, 2019).
The source made the active and inactive calls. The rule behind the calls is not given here.

Key:
[1] = system: Leishmania donovani; assay: Antileishmanial activity against Leishmania donovani MHOM/IN/80/Dd8 amastigotes harboring luciferase reporter gene infected in mouse J774 cells at 50 uM after 48 hrs by Steady-Glo luminescence assay relative to control; assay type: functional; details: MHOM/IN/80/Dd8, J774, 48 h
Method in brief: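 Infection of J774 macrophages with L. donovani Dd8 promastigotes at a 1:8 cell:parasite ratio. Compounds were diluted 2-fold in RPMI over 3.125–100 μM final and applied for 48 h. Amastigote inhibition was read by luciferase (RLU) or by Giemsa count of amastigotes per 100 macrophages. IC50 was from dose–response; n = 3 independent experiments done in replicate.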

[2] = system: Leishmania donovani; assay: Antileishmanial activity against Leishmania donovani MHOM/IN/80/Dd8 promastigotes infected in BALB/c mouse assessed as reduction in parasite load in spleen at 50 mg/kg, ip administered once daily for 5 days measured 7 days post dose by giemsa staining-based assay relative to control; assay type: functional; design: scale not given: the % may be the effect or the level left
Method in brief: (§1)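 Hamster-passaged strain was transformed to promastigotes. Stationary-phase cells (2 × 10^7 in 0.2 mL PBS) were injected into the tail vein of BALB/c mice. From day 15 post-infection, mice received compound ip in 8% DMSO in PBS for 5 consecutive days, 5 mice per group. Mice were killed day 7 post-treatment. Liver and spleen burden was read from Giemsa-stained stamp smears as LDU.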

[3] = system: Leishmania donovani; assay: Induction of apoptosis in Leishmania donovani MHOM/IN/80/Dd8 promastigotes assessed as early apoptotic cells at 50 uM measured after 48 hrs by Annexin V-FITC/propidium iodide staining based assay (reference value: 6.91%); assay type: functional
[4] = AUC (0 to 48 hrs) in BALB/c mouse at 50 mg/kg, po administered via gavage by LC-MS/MS analysis; assay type: ADME, organism-based; design: time < 48 hr, dose 50 mg/kg, route oral; details: in vivo
[5] = system: Leishmania donovani; assay: Antileishmanial activity against Leishmania donovani MHOM/IN/80/Dd8 promastigotes harboring luciferase reporter gene at 100 uM after 48 hrs by MTT assay; assay type: functional, organism-based
Method in brief: (§2)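 Luciferase-expressing L. donovani Dd8 promastigotes were grown at 24 °C in M199 with 10% heat-inactivated FBS and G418 20 μg/mL. They were exposed to a range of concentrations for 48 h, and viability was read by MTT absorbance as percent of untreated control. IC50 was from dose–response; n = 3 independent experiments done in replicate.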

[6] = Half life in BALB/c mouse at 50 mg/kg, po administered via gavage by LC-MS/MS analysis; assay type: ADME, organism-based; details: in vivo
[7] = system: Leishmania donovani; assay: Induction of mitochondrial potential loss in Leishmania donovani MHOM/IN/80/Dd8 promastigotes at 50 uM by JC1 dye-based flow cytometry; assay type: functional, organism-based; details: TDE = time-dependent effect
Method in brief: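 Exponential-phase promastigotes were incubated with 50 μM compound for 6−48 h, or 0.1% DMSO vehicle. CCCP (50 μM) served as positive control. After JC-1 staining, the red-to-green fluorescence shift was measured by flow cytometry.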

[8] = system: Leishmania donovani; assay: Antileishmanial activity against Leishmania donovani MHOM/IN/80/Dd8 promastigotes harboring luciferase reporter gene after 48 hrs by MTT assay relative to control; assay type: functional; method in brief: as §2
[9] = system: Leishmania donovani; assay: Antileishmanial activity against Leishmania donovani MHOM/IN/80/Dd8 promastigotes harboring luciferase reporter gene after 48 hrs by MTT assay; assay type: functional, organism-based; details: for IC50: MHOM/IN/80/Dd8, 48 h; method in brief: as §2
[10] = system: Leishmania donovani; assay: Antileishmanial activity against Leishmania donovani MHOM/IN/80/Dd8 promastigotes infected in BALB/c mouse assessed as reduction in parasite load in liver at 200 mg/kg, ip administered once daily for 5 days measured 7 days post dose by giemsa staining-based assay relative to control; assay type: functional; design: scale not given: the % may be the effect or the level left; method in brief: as §1
[11] = system: Leishmania donovani; assay: Induction of mitochondrial membrane disruption in Leishmania donovani MHOM/IN/80/Dd8 promastigotes assessed as increase in cytochrome c release from mitochondria to cytosol at 50 uM measured after 6 to 48 hrs by immunoblot analysis; assay type: functional, organism-based
Method in brief: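 Promastigotes were treated with 50 μM compound for 6−48 h, or 0.1% DMSO for 48 h. Mitochondrial and cytosolic fractions were immunoblotted for cytochrome c, with COX-IV and β-tubulin as fraction loading controls.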

[12] = system: Leishmania donovani; assay: Antileishmanial activity against Leishmania donovani MHOM/IN/80/Dd8 promastigotes harboring luciferase reporter gene by MTT assay; assay type: functional, organism-based; details: TDE = time-dependent effect; method in brief: as §2
[13] = system: Leishmania donovani; assay: Antileishmanial activity against Leishmania donovani MHOM/IN/80/Dd8 promastigotes infected in BALB/c mouse assessed as reduction in parasite load in spleen at 200 mg/kg, ip administered once daily for 5 days measured 7 days post dose by giemsa staining-based assay relative to control; assay type: functional; design: scale not given: the % may be the effect or the level left; method in brief: as §1
[14] = system: Leishmania donovani; assay: Antileishmanial activity against Leishmania donovani MHOM/IN/80/Dd8 promastigotes harboring luciferase reporter gene at 100 uM after 48 hrs by Steady-Glo luminescence assay; assay type: functional, organism-based
Method in brief: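 Luciferase-expressing L. donovani Dd8 promastigotes were grown at 24 °C in M199 with 10% heat-inactivated FBS and G418 20 μg/mL. They were treated at varied concentrations for 24 and 48 h, and inhibition was read as relative luminescence units versus untreated control. IC50 was from dose–response; screening values are mean ± SD of at least three experiments in duplicate.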

[15] = system: Leishmania donovani; assay: (§3) Induction of apoptosis in Leishmania donovani MHOM/IN/80/Dd8 promastigotes assessed as increase in meta-caspase activity at 50 uM using BOC-GRR-AMC as substrate preincubated for 1 hr followed by substrate addition and measured after 2 hrs in presence of meta-caspase inhibitor antipain by fluorometric assay; assay type: functional, organism-based
Method in brief: (§4)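 Log-phase promastigotes were pretreated for 1 h with antipain (1 μM) or zVAD-fmk (100 μM), then exposed to 50 μM compound or 0.1% DMSO. Metacaspase activity in lysates was read with fluorogenic BOC-GRR-AMC and expressed as RFU per mg protein.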

[16] = system: Leishmania donovani; assay: Induction of mitochondrial membrane disruption in Leishmania donovani MHOM/IN/80/Dd8 promastigotes assessed as reduction in intracellular ATP level at 50 uM measured after 6 to 48 hrs by luciferase-based assay relative to control; assay type: functional
Method in brief: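 Promastigotes were incubated with 0.1% DMSO or 50 μM compound for 6−48 h. Cytosolic ATP was quantified by bioluminescence assay. At least 3 independent experiments in duplicate.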

[17] = system: Leishmania donovani; assay: Induction of apoptosis in Leishmania donovani MHOM/IN/80/Dd8 promastigotes assessed as DNA fragmentation at 50 uM after 48 hrs by TUNEL staining-based confocal microscopic analysis; assay type: functional, organism-based
Method in brief: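 Log-phase promastigotes (1 × 10^5) were treated with 50 μM compound or 0.1% DMSO vehicle for 48 h. DNA fragmentation was labelled with an APO-BrdU TUNEL kit with PI counterstain. Cells were imaged by phase-contrast and fluorescence microscopy.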

[18] = system: Leishmania donovani; assay: Induction of apoptosis in Leishmania donovani MHOM/IN/80/Dd8 promastigotes assessed as early apoptotic cells at 50 uM measured after 12 hrs by Annexin V-FITC/propidium iodide staining based assay (reference value: 6.91%); assay type: functional
[19] = system: Leishmania donovani; assay: as §3, with “of caspase” for “of meta-caspase”, “inhibitor zVAD-fmk” for “inhibitor antipain”; assay type: functional, organism-based; method in brief: as §4
[20] = system: Leishmania donovani; assay: Antileishmanial activity against Leishmania donovani MHOM/IN/80/Dd8 amastigotes harboring luciferase reporter gene infected in mouse J774 cells assessed as stimulation of host immunity by measuring change in IL10 level at 50 uM after 48 hrs by ELISA; assay type: functional, organism-based
Method in brief: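 Infected J774 macrophages (24 h infection) were treated with 50 μM compound for 48 h. Culture supernatants were assayed by ELISA for TNF-α and IL-12 (Th1) and for TGF-β and IL-10 (Th2), compared with infected untreated cells.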

## Cc1cc(-c2ccc(OCCn3c([N+](=O)[O-])cnc3C)cc2)nc2ccccc12
[1]
  inhibition at 50 µM: 93.8 to 96%
[2]
  Activity: >80.3%
[3]
  Activity: 18.07%
[4]
  AUC(0-t) at 48 h: 18200 ng·h/mL
[5]
  inhibition: Active
[6]
  half-life: 4.02 h
[7]
  Activity: Tde
[8]
  Imax: >93%
[9]
  inhibition: Dose-dependent effect
  IC50: 5.3 µM
[10]
  Activity: 82.7%
[11]
  Activity: Active
[12]
  inhibition: Tde
[13]
  Activity: 82.2%
[14]
  inhibition: Active
[15]
  inhibition: inactive
[16]
  Imax: >67%
[17]
  Activity: Active
[18]
  Activity: 12.89%
[19]
  inhibition: Active
[20]
  Activity: inactive

## Cc1cc(-c2cccc(OCCn3c([N+](=O)[O-])cnc3C)c2)nc2ccccc12
[1]
  inhibition at 50 µM: 93.2 to 96%
[2]
  Activity: >50%
[5]
  inhibition: Active
[8]
  Imax: >93%
[9]
  inhibition: Dose-dependent effect
  IC50: 9.4 µM
[10]
  Activity: 55.5%
[12]
  inhibition: Tde
[13]
  Activity: 54.14%
[14]
  inhibition: Active
